Source: ChEMBL document CHEMBL4033676, “Design, synthesis and biological evaluation of 3,4-dihydro-2(1H)-quinoline-O-alkylamine derivatives as new multipotent cholinesterase/monoamine oxidase inhibitors for the treatment of Alzheimer's disease” (Bioorg Med Chem, 2017)
pIC50: −log10 of the molar value.

Assays:
[1] = biological target: T1, Acetylcholinesterase (Rattus norvegicus, UniProt P37136)
T1 sequence (P37136 whole entry): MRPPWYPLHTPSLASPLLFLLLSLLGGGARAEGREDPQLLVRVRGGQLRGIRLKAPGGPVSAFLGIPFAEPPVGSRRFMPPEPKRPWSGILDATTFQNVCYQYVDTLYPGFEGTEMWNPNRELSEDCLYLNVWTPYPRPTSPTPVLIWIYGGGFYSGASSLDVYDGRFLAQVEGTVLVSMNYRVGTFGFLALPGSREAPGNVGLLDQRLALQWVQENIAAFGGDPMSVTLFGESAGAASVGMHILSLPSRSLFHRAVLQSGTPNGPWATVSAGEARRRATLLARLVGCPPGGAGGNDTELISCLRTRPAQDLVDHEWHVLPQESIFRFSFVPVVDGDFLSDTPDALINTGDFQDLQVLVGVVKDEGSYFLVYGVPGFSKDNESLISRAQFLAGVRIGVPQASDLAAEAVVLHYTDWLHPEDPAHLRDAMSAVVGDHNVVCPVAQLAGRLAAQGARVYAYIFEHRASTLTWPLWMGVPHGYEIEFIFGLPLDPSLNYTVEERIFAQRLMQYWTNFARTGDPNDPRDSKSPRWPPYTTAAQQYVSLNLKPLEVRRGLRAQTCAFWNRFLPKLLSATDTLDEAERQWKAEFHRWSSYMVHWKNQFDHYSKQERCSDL

[2] = biological target: T2, Amine oxidase [flavin-containing] A (Homo sapiens, UniProt P21397); experiment: Inhibition of recombinant human MAO-A expressed in baculovirus infected BTI insect cells using kynuramine as substrate after 30 mins by fluorescence assay
T2 sequence (P21397 whole entry): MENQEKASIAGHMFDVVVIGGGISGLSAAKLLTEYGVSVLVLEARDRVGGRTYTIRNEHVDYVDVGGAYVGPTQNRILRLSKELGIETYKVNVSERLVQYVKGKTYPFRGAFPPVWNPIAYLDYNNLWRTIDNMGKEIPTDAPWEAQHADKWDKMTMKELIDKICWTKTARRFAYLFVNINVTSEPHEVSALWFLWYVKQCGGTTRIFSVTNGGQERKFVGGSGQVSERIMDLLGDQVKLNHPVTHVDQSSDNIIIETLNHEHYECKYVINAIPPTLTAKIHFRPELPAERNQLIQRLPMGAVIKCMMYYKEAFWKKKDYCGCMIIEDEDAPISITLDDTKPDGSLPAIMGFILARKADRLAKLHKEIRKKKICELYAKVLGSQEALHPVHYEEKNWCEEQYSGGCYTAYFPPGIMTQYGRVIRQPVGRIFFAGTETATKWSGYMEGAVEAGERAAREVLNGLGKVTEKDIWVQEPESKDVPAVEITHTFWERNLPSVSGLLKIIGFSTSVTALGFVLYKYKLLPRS

[3] = biological target: T3, Amine oxidase [flavin-containing] B (Homo sapiens, UniProt P27338); experiment: biochemical; assay type: cell-based
T3 sequence (P27338 whole entry): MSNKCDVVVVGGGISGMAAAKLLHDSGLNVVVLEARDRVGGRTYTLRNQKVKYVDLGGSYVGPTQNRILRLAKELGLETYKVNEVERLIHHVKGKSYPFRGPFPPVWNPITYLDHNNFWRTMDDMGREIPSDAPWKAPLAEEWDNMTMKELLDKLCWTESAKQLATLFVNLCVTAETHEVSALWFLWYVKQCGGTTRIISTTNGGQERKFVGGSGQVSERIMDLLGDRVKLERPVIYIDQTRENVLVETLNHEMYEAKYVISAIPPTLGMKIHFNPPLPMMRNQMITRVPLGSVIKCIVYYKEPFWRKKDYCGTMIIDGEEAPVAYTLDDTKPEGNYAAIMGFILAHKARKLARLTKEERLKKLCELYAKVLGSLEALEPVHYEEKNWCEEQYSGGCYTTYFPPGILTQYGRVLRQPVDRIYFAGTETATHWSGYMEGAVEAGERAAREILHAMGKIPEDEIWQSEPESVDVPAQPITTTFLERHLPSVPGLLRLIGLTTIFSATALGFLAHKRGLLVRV

[4] = species on record: Homo sapiens; experiment: Selectivity index, ratio of IC50 for recombinant human MAO-B to IC50 for recombinant human MAO-A
[5] = biological target: Acetylcholinesterase (Electrophorus electricus, UniProt O42275); experiment: Inhibition of electric eel AChE using acetylthiocholine chloride as substrate after 15 mins by Ellman's method
[6] = species on record: Rattus norvegicus; experiment: Selectivity index, ratio of IC50 for rat serum BuChE to IC50 for 5% rat cortex homogenate AChE
[7] = biological target: Cholinesterase (Equus caballus, UniProt P81908); experiment: Inhibition of equine serum BuChE using butyrylthiocholine chloride as substrate after 15 mins by Ellman's method
How it was run: (§1)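 Ellman assay. Equine serum or rat serum BuChE pre-incubated with test compound at various concentrations (DMSO <1%) in 0.1 M phosphate buffer pH 8.0 for 15 min at 37°C. DTNB (0.2%) added, absorbance read at 412 nm. Inhibition % = (1−Ai/Ac)×100. IC50 is the mean of three independent experiments, each run in triplicate.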

[8] = Inhibition of rat serum BuChE using butyrylthiocholine chloride as substrate after 15 mins by Ellman's method
How it was run: as §1

[9] = Selectivity index, ratio of IC50 for equine serum BuChE to IC50 for electric eel AChE

Chain of Cholinesterase (P81908 whole entry): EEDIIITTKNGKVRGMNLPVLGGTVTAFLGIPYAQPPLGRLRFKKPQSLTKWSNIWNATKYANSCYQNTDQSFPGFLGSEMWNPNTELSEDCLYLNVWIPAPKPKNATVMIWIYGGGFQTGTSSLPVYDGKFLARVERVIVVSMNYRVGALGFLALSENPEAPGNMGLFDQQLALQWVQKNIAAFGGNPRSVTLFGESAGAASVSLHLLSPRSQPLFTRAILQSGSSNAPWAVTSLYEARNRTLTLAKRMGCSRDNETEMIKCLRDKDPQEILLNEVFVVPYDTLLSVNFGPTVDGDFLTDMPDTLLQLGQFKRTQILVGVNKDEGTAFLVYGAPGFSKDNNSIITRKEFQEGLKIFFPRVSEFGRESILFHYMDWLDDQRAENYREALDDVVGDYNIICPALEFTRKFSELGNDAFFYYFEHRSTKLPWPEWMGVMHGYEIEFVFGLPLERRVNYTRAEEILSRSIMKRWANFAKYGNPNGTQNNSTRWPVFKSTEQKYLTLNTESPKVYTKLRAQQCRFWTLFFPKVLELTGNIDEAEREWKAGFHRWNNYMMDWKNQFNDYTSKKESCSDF
Chain of Acetylcholinesterase (Electrophorus electricus, UniProt O42275) (O42275 whole entry): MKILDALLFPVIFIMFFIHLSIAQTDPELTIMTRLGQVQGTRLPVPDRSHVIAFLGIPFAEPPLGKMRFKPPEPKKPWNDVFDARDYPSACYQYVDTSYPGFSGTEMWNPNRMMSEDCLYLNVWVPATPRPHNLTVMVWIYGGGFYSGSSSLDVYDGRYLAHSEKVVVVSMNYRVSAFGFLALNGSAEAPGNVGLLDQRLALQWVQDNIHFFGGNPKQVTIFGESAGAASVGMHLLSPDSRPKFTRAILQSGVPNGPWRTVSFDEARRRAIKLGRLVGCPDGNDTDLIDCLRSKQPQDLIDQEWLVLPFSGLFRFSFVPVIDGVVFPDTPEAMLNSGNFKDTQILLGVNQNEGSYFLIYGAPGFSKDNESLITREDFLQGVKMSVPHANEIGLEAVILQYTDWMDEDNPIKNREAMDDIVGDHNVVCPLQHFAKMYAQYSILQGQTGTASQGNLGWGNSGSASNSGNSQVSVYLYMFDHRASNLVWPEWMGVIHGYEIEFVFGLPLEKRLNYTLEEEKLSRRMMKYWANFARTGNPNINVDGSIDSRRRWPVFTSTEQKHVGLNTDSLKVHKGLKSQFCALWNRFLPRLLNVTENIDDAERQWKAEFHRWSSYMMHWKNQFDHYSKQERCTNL

| Compound | pIC50 [1] | pIC50 [2] | pIC50 [3] | Ratio IC50 [4] | pIC50 [5] | Ratio IC50 [6] | pIC50 [7] | pIC50 [8] | Ratio IC50 [9] |
| --- | --- | --- | --- | --- | --- | --- | --- | --- | --- |
| O=C1CCc2ccc(OCCCN3CCc4ccccc4C3)cc2N1 | 4.81 | 5.07 | 4.73 | 2.2 | 4.88 | 0.8 | 5.26 | 4.90 | 0.4 |
| CC(C)N1CCN(CCCCCCOc2ccc3c(c2)NC(=O)CC3)CC1 | 5.61 | 5.17 | 4.60 | 3.7 | 6.12 | 0.7 | 5.70 | 5.74 | 2.7 |
| O=C1CCc2ccc(OCCCCN3CCc4ccccc4C3)cc2N1 | 4.74 | 5.31 | 5.16 | 1.4 | 5.00 | 0.7 | 5.42 | 4.91 | 0.4 |
| O=C1CCc2ccc(OCCCCCN3CCCCC3)cc2N1 | 5.08 | 5.08 | 4.77 | 2 | 4.89 | 3.8 | 4.48 | 4.50 | 2.6 |
| CC(C)N1CCN(CCCOc2ccc3c(c2)NC(=O)CC3)CC1 | 4.85 | 5.03 | 4.58 | 2.8 | 5.21 | 0.7 | 4.70 | 4.99 | 3.3 |
| CCN(CC)CCCCOc1ccc2c(c1)NC(=O)CC2 | 4.84 | 5.11 | 5.40 | 0.5 | 5.29 | 0.7 | 5.11 | 5.02 | 1.5 |
| O=C1CCc2ccc(OCCCCCN3CCN(Cc4ccccc4)CC3)cc2N1 | 4.80 | 5.62 | 5.19 | 2.7 | 5.00 | 1.9 | 4.90 | 4.53 | 1.3 |
| O=C1CCc2ccc(OCCCCCCN3CCN(c4ccccn4)CC3)cc2N1 | 4.47 | 5.25 | 4.95 | 2 | 4.72 | 1.4 | 5.39 | 4.32 | 0.2 |
| O=C1CCc2ccc(OCCCCCN3CCN(c4ccccn4)CC3)cc2N1 | 4.55 | 4.89 | 4.69 | 1.6 | 4.81 | 1.6 | 5.21 | 4.35 | 0.4 |
| COc1cc2c(cc1OC)C(=O)C(CC1CCN(Cc3ccccc3)CC1)C2 (stereo not drawn) [DONEPEZIL] |  |  |  |  |  |  |  | 5.35 |  |
| O=C1CCc2ccc(OCCCCN3CCN(Cc4ccccc4)CC3)cc2N1 | 4.86 | 5.13 | 5.03 | 1.3 | 5.22 | 2.3 | 4.97 | 4.50 | 1.8 |
| O=C1CCc2ccc(OCCCCN3CCCCC3)cc2N1 | 4.94 | 5.02 | 5.19 | 0.7 | 4.93 | 2 | 4.80 | 4.64 | 1.3 |
| O=C1CCc2ccc(OCCCCN3CCN(c4ccccn4)CC3)cc2N1 | 4.68 | 5.16 | 5.00 | 1.5 | 4.86 | 1.9 | 5.08 | 4.40 | 0.6 |
| O=C1CCc2ccc(OCCCCCCN3CCCC3)cc2N1 | 5.47 | 5.89 | 5.46 | 2.8 | 5.59 | 2.5 | 6.06 | 5.07 | 0.33 |
| CCN(CC)CCCCCCOc1ccc2c(c1)NC(=O)CC2 | 4.38 | 5.27 | 5.07 | 1.6 | 4.88 | 0.6 | 4.53 | 4.61 | 2.2 |
| O=C1CCc2ccc(OCCCCCCN3CCN(Cc4ccccc4)CC3)cc2N1 | 4.75 | 5.24 | 5.37 | 0.7 | 4.89 | 1.3 | 5.18 | 4.62 | 0.5 |
| O=C1CCc2ccc(OCCCN3CCCCC3)cc2N1 | 4.78 | 4.88 | 5.21 | 0.5 | 4.91 | 1.4 | 4.41 | 4.64 | 3.2 |
| C#CCN(CCCCOc1ccc2c(c1)NC(=O)CC2)Cc1ccccc1 | 4.63 | 5.03 | 5.04 | 1 | 4.67 | 1.4 | 4.72 | 4.49 | 0.9 |
| CC(C)N1CCN(CCCCOc2ccc3c(c2)NC(=O)CC3)CC1 | 5.44 | 4.84 | 5.12 | 0.5 | 6.00 | 1 | 5.35 | 5.43 | 4.4 |
| CCN(CC)CCCOc1ccc2c(c1)NC(=O)CC2 | 4.72 | 5.08 | 4.73 | 2.2 | 4.95 | 1.1 | 4.53 | 4.69 | 2.7 |
| O=C1CCc2ccc(OCCCN3CCC(N4CCCC4)CC3)cc2N1 | 4.80 | 5.02 | 4.72 | 2 | 5.24 | 1.3 | 4.40 | 4.67 | 6.9 |
| O=C1CCc2ccc(OCCCN3CCN(c4ccccn4)CC3)cc2N1 | 4.70 | 5.96 | 4.74 | 17.1 | 5.02 | 2 | 4.84 | 4.41 | 1.5 |
| C#CCN(CCCCCOc1ccc2c(c1)NC(=O)CC2)Cc1ccccc1 | 4.84 | 5.05 | 5.08 | 0.9 | 4.71 | 2.1 | 5.15 | 4.53 | 0.4 |
| CCN(CC)CCCCCOc1ccc2c(c1)NC(=O)CC2 | 4.47 | 4.94 | 5.07 | 0.7 | 5.09 | 0.4 | 4.66 | 4.83 | 2.7 |
